Results pooled from the literature.
Each line is one published result; the experiments were not run side by side.
Effect on: enzyme activity
Mode: inhibitor
MAP3K1: Mitogen-activated protein kinase kinase kinase 1 (MAP3K1, Homo sapiens, UniProt Q13233)
HIPK1: Homeodomain-interacting protein kinase 1 (HIPK1, Homo sapiens, UniProt Q86Z02)
MAP3K11: Mitogen-activated protein kinase kinase kinase 11 (MAP3K11, Homo sapiens, UniProt Q16584)

SMILES	target	test	conditions	remaining activity [%]
COc1cc(Nc2cnc(C#N)c(O[C@H](C)CN(C)C)n2)ncc1-c1cnn(C)c1	MAP3K1	radiometric	10 µM	99
Cc1cnc(NC2CCOCC2)nc1-n1cnc(C(=O)NC(CN)c2cc(F)cc(Cl)c2)c1 (centres unmarked)	Hepatocyte growth factor receptor (MET, Homo sapiens, UniProt P08581, M1250T)	radiometric	1 µM	100
O=C(O)c1ccc2c(c1)nc(Nc1ccc3ccccc3c1)c1ccncc12	HIPK1	radiometric	1 µM	13
O=C(NCCCNc1ccnc(Nc2cccc(NC(=O)N3CCCC3)c2)n1)C1CCC1	MAP3K11	radiometric	1 µM	86
CC(C)(O)[C@H]1CC[C@H](Nc2ccc3ncc(-c4cccc(C(F)(F)F)c4)n3n2)CC1	cAMP-dependent protein kinase catalytic subunit gamma (PRKACG, Homo sapiens, UniProt P22612)	–	1 µM	98.6
O=C(NCCCNc1nc(Nc2cccc(CN3CCOCC3)c2)ncc1C1CC1)C1CCC1	MAP3K11	radiometric	1 µM	38
COc1cccc(CCNc2nc3cc(C(=O)O)ccc3c3cnccc23)c1	HIPK1	radiometric	1 µM	16
Cc1ccc(C(=O)Nc2ccc(CN3CCN(C)CC3)c(C(F)(F)F)c2)cc1C#Cc1cnc2cccnn12	Serine/threonine-protein kinase 36 (STK36, Homo sapiens, UniProt Q9NRP7)	–	23.5 nM	100
Cc1nn(CC(F)(F)F)cc1Nc1ncc(C2CC2)c(NCc2ccc(S(N)(=O)=O)cc2)n1	MAP3K11	radiometric	1 µM	89
CCCOc1ccc(OC)c(F)c1C(=O)c1ccc(C(=O)N[C@@H]2CNC[C@H]2NC(=O)c2ccc3[nH]ncc3c2)cc1	Mitogen-activated protein kinase 1 (Mapk1, Mus musculus, UniProt P63085)	–	10 µM	100
FC(F)c1nc2ccccc2n1-c1nc(N2CCOCC2)nc(N2CCOCC2)n1	MAP3K1	–	10 µM	92
